Measured values as given in ChEMBL document CHEMBL3045515, “Insecticidal benzoylphenylurea-S-carbamate: a new propesticide with two effects of both benzoylphenylureas and carbamates” (2007).

Columns and labels:
Assay type in all cases: functional
Mythimna separata [1] = assay: Larvicidal activity against Mythimna separata (Oriental armyworm) in compound treated corn leaves at 5 mg/L at 25 +/- 1 degC measured after 4 days
Mythimna separata [2] = assay: Larvicidal activity against Mythimna separata (Oriental armyworm) in compound treated corn leaves at 10 mg/L at 25 +/- 1 degC measured after 4 days
Mythimna separata [3] = assay: Larvicidal activity against Mythimna separata (Oriental armyworm) in compound treated corn leaves at 100 mg/L at 25 +/- 1 degC measured after 4 days
Mythimna separata [4] = assay: Larvicidal activity against Mythimna separata (Oriental armyworm) in compound treated corn leaves at 50 mg/L at 25 +/- 1 degC measured after 4 days
How it was run: (§1)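 Foliar-application assay on laboratory-reared Oriental armyworm (Mythimna (Pseudaletia) separata), run at 25 ± 1 °C. Larvae were scored dead or alive, and mortality was corrected by Abbott's formula on a 0–100% scale, where 0 = no activity and 100 = total kill. Bioassays were repeated as statistics required.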

Mythimna separata [5] = assay: Larvicidal activity against Mythimna separata (Oriental armyworm) in compound treated corn leaves at 25 mg/L at 25 +/- 1 degC measured after 4 days
Mythimna separata [6] = assay: Larvicidal activity against Mythimna separata (Oriental armyworm) in compound treated corn leaves at 1 mg/L at 25 +/- 1 degC measured after 4 days; how it was run: as §1
Mythimna separata [7] = assay: (§2) Larvicidal activity against Mythimna separata (Oriental armyworm) in compound treated corn leaves at […] at 25 +/- 1 degC measured after 4 days
Mythimna separata [8] = assay: as §2; remark: listed apart in the source
Mythimna separata [9] = assay: Larvicidal activity against Mythimna separata (Oriental armyworm ) in compound treated corn leaves at 0.5 mg/L at 25 +/- 1 degC measured after 4 days; how it was run: as §1

Row | Compound | Activity (Mythimna separata [1]) [%] | Activity (Mythimna separata [2]) [%] | Activity (Mythimna separata [3]) [%] | Activity (Mythimna separata [4]) [%] | Activity (Mythimna separata [5]) [%] | Activity (Mythimna separata [6]) [%] | Activity (Mythimna separata [7]) [%] | Activity (Mythimna separata [8]) [%] | Activity (Mythimna separata [9]) [%]
1 | O=C(NC(=O)c1c(F)cccc1F)Nc1ccc(Cl)cc1 [DIFLUBENZURON] | 100 | 100 | 0 | 100 | 100 | 100 | 100 | 45 | 100
2 | CNC(=O)ON=C(C)SC [METHOMYL] | 62 | 100 | 100 | – | – | – | 0 | – | –
3 | Cc1cccc(OC(=O)N(C)SN(C(=O)NC(=O)c2c(F)cccc2F)c2ccc(C(F)(F)F)cc2)c1 [Penfluron-S-MTMC] | 100 | 100 | – | 100 | 100 | 100 | 100 | 15 | 95
4 | O=C(NC(=O)c1ccccc1Cl)Nc1ccc(OC(F)(F)F)cc1 [TRIFLUMURON] | 100 | 100 | 0 | 100 | 100 | 95 | 100 | 20 | 40
